Square brackets hold non-standard residues; d marks the D form. Ends that are not written are not given here. * marks the point of attachment. Biotin = O=C1N[C@H]2[C@H](CS[C@H]2CCCCC(=O)*)N1; pS = N[C@@H](COP(=O)(O)O)C(=O)O
How the values were obtained:
[1] = target: biotinylated STARD3 FFAT peptide (residues 200-216), pS209 (human); assay: SPR
[2] = target: biotinylated STARD3 FFAT peptide (residues 200-216), pS209 + pS213 (human); assay: SPR
[3] = target: T1, recombinant MSP domain of MOSPD2 K363L (human, UniProt Q8NHP6 282-490, K363L); assay: pull-down
T1 sequence (looked up): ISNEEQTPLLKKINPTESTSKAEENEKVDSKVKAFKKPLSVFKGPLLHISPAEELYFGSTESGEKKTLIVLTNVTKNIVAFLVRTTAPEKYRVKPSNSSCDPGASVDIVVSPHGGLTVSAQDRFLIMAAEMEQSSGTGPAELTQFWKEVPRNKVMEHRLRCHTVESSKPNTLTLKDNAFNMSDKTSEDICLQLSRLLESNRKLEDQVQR

[4] = target: recombinant MSP domain of VAP-B (1-210), C-terminal His6 (human, UniProt O95292 1-210); assay: pull-down
[5] = target: T2, recombinant MSP domain of MOSPD2 (282-490), C-terminal His6 (human, UniProt Q8NHP6 282-490); assay: pull-down
T2 sequence (looked up): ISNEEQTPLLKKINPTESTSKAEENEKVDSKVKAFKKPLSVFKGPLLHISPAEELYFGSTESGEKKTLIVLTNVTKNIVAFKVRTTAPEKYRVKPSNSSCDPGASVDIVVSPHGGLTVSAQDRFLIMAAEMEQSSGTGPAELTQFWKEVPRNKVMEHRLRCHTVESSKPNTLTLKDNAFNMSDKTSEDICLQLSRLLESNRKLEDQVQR

[6] = target: T3, recombinant MSP domain of VAP-A (8-212), C-terminal His6 (human, UniProt Q9P0L0 8-212); assay: pull-down
T3 sequence (looked up): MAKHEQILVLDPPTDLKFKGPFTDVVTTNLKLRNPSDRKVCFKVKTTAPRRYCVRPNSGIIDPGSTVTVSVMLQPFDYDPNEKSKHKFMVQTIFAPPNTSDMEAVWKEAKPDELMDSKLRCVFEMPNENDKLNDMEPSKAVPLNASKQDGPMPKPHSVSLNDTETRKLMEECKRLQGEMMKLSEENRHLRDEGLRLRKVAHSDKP

[7] = target: recombinant MSP domain of VAP-B K43L (human, UniProt O95292 1-210, K43L); assay: pull-down
[8] = target: T4, recombinant MSP domain of VAP-A K50L (human, UniProt Q9P0L0 8-212, K50L); assay: pull-down
T4 sequence (looked up): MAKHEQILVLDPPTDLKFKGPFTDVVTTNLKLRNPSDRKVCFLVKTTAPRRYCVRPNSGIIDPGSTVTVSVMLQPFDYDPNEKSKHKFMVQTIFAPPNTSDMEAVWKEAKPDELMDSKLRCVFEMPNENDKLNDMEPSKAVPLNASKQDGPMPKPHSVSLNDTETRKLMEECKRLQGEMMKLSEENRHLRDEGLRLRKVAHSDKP

[9] = DHE transport assay between liposomes; assay type: biochemical; settings: per cSTD3; absence of functional VAP; 37°C; n = 4
In short: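 LA liposomes (DOPC, 3 mol% MPB-PE; 62.5 µM total lipids final) were preincubated 5 min with 475 nM cSTD3 or pS209 cSTD3 in TN3 buffer (50 mM Tris-HCl pH 8, 75 mM NaCl) at 37°C with stirring. Read-out was DNS-PE emission at 525 nm with excitation at 310 nm. Transport was expressed as mol% DHE = 10×(F−F0)/(Fmax−F0), with F0 set by 10 mM methyl-β-cyclodextrin.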

[10] = target: T5, recombinant MSP domain of MOSPD2 (315-445) (human, UniProt Q8NHP6 315-445); assay: crystal structure
T5 sequence (looked up): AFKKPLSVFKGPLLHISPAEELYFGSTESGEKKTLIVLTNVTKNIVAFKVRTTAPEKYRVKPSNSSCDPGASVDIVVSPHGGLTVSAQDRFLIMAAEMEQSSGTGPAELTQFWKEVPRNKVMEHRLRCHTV

[11] = target: T3, recombinant MSP domain of VAP-A …; assay: crystal structure

Chain of recombinant MSP domain of VAP-B (1-210), C-terminal His6 (O95292 1-210): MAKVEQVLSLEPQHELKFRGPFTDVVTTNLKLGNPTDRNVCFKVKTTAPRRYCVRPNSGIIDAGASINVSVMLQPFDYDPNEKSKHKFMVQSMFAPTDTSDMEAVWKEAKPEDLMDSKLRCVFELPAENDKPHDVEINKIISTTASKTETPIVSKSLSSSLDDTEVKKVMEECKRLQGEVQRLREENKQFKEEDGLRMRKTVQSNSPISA
Chain of recombinant MSP domain of VAP-B K43L (O95292 1-210 K43L): as the sequence (O95292 1-210) above, with K43L counted along it

Work on “recombinant MSP domain of VAP-B (1-210), C-terminal His6 (from UniProt O95292 1-210) (domain or fragment)” yielded a Kd [1] of 7.1 µM.

With “recombinant MSP domain of VAP-A (8-212), C-terminal His6 (from UniProt Q9P0L0 8-212) (domain or fragment)” the Kd [1] was 5.6 µM.

“recombinant MSP domain of MOSPD2 (282-490), C-terminal His6 (from UniProt Q8NHP6 282-490) (domain or fragment)” showed a Kd [1] of 1.1 µM and a Kd [2] of 0.35 µM.

B1: biotinylated ORP1 FFAT peptide (residues 469-485) (peptide)
peptide: Biotin-GAMRSILSEDEFYDALSDSES
B1: binds [3]; binds [4]; binds [5]. B1: binds [6]; binds [7]; binds [8].

B2: biotinylated STARD3 FFAT peptide (residues 200-216), pS209 + pS213 (peptide)
peptide: Biotin-GAMRGALSEGQFY[pS]PPE[pS]FAG
B2: binds [3].

B3: cSTD3 (protein)
chain: CLFSGALSEGQFYSPPESFAGSDNESDEEVAGKKSFSAQEREYIRQGKEATAVVDQILAQEENWKFEKNNEYGDTVYTIEVPFHGKTFILKTFLPCPAELVYQEVILQPERMVLWNKTVTACQILQRVEDNTLISYDVSAGAAGGVVSPRDFVNVRRIERRRDRYLSSGIATSHSAKPPTHKYVRGENGPGGFIVLKSASNPRVCTFVWILNTDLKGRLPRYLIHQSLAATMFEFAFHLRQRISELGARA
modifications: left off: GST, N-terminal, cleaved
For B3, the “Initial DHE transport rate” value [9] was 10.45 DHE molecules/min.

B4: phosphorylated FFAT peptide of STARD3 used for crystallisation with MOSPD2 (CLFSGALpSEGQFYpSPPEpSFAG) (peptide)
peptide: CLFSGAL[pS]EGQFY[pS]PPE[pS]FAG
B4: binds [10].

B5: phosphorylated FFAT peptide of STARD3 used for crystallisation with VAP-A (GALpSEGQFYpSPPEpSFAG) (peptide)
peptide: GAL[pS]EGQFY[pS]PPE[pS]FAG
B5: binds [11].

— paper PMC7705450 (The EMBO Journal, 2020)
